Assay outcomes deposited in PubChem BioAssay by several laboratories.
The list is not random: actives were taken first. Their share in the collection is about 11%.
S1P1 ag pot: S1P1 agonists and agonism potentiators, primary screen, cell-based, primary and confirmation screens, CRE-bla reporter; AID 449, 2006; activation, % at 9.5 µM; 56,000 compounds, 0.57% hits; S1P1 CRE-bla cells, forskolin, beta-lactamase FRET, potentiator mode; S1P1 agonist co-added at EC20, 2 nM; 100% = saturating reference agonist, 0% = basal;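 active means activation above a cutoff set at the mean activation of all tested compounds plus 3 SD, cut at about 54% in these data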;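 further: forskolin at 4 µM as EC80 and the EC20 agonist is SEW2871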
M1 ag: M1 muscarinic receptor agonists, primary screen, CHO-M1 cells, Fluo-4 calcium, agonist mode. Muscarinic acetylcholine receptor M1. Fluo-4 calcium fluorescence; stronger effect = higher value. B-score at 10 µM. 64,000 compounds, 3% hits. AID 626, 2007;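 active means fluorescence rise, raw or as B-score row- and column-corrected plate score, outside the 99.7% band of its plate's samples, either direction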
TNAP act mid DEA: human TNAP enzyme activators, primary screen, biochemical, luminescent, intermediate phosphate acceptor level; Alkaline phosphatase, tissue-nonspecific isozyme (Homo sapiens), P05186; purified TNAP, CDP-star luminescence, 100 mM DEA, 30 min; stronger effect = higher value; scale: 0 levamisole-inhibited, 1 vehicle-only enzyme; activation factor at 20 µM; 64,000 tested, under 10 active; AID 813, 2007;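 active means activation factor of at least 2 at 20 µM, relative to controls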
Target sequence (P05186 whole entry, looked up): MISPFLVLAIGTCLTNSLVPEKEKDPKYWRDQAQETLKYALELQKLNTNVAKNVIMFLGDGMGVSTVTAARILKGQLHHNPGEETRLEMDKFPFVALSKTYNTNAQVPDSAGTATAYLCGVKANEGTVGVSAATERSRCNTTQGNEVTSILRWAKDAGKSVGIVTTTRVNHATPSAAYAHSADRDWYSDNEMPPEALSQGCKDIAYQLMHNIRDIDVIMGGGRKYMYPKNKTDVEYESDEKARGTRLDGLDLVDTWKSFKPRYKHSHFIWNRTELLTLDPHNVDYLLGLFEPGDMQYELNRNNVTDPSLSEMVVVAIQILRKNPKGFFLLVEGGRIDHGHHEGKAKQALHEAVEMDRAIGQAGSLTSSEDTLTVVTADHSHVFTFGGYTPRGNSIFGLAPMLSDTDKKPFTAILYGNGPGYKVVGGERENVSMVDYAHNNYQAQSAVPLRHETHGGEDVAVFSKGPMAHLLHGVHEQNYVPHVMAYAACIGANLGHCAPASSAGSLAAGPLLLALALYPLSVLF
D1 allo mod: D1 CRE-luciferase signal change, two-sided – cell-based, HEK293 D1, dopamine EC30, D1 allosteric modulator project, primary screen; B-score at 10 µM; AID 641, 2007; D(1A) dopamine receptor (Homo sapiens), P21728; dopamine EC30 potentiation; actives deviate in either direction; 58,000 compounds, 5.9% hits;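 active means luminescence count or its row- and column-corrected plate score outside the 99.7% band of the plate's sample wells, on either side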
M1 antag: antagonists of rat M1 muscarinic receptor; CHO-M1 cells, Fluo-4 calcium, ACh EC80 antagonist mode; stronger effect = lower value; B-score at 10 µM; 64,000 compounds, 3.4% hits; AID 628, 2007;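 active means calcium fluorescence response, raw or row-and-column corrected B-score, differing from the plate sample mean either way at a set confidence level, mostly lower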
S1P3 agonist: human S1P3 receptor agonists, primary screen, cell-based, primary and confirmation, NFAT-BLA reporter; Sphingosine 1-phosphate receptor 3 (Homo sapiens), Q99500; S1P3 NFAT-BLA reporter cells, agonism, FRET ratio; relative to 1 µM S1P, basal subtracted; activation, % at 4.5 µM; 60,000 compounds, 0.1% hits; AID 373, 2006;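 active means activation above the screen-wide mean plus 3 SD, cut at about 4.5% in these data, passing the limit was not always enough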
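Assay system: CHO cells stably expressing human S1P3, Gα16 and NFAT-β-lactamase reporter. Timing: overnight plating, 4 h compound 37 °C, 2 h substrate RT. Signal: β-lactamase FRET emission ratio 460/535 nm. Measure: percent activation versus median 1 µM S1P response, basal-subtracted, per plate. Repeats: primary screen single test, confirmation screen in triplicate.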
D1 mod confirm: D1 receptor positive allosteric modulators, retest, confirmation, cell-based, HEK293 D1, CRE-luciferase, duplicate | shares compounds with D1 allo mod | 2,200 compounds, 88% hits | dopamine EC30 potentiation; stronger effect = higher value | luminescence at 10 µM | AID 642, 2007;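 active means luminescence in either of two replicates above the same-plate mean plus 3 SD of the low-dose dopamine control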
D1 no dopamine: D1 receptor agonism without dopamine, confirmation, mechanism study for D1 allosteric modulator project, cell-based, HEK293 D1, CRE-luciferase, secondary assay 1. shares compounds with D1 allo mod. luminescence, no dopamine; stronger effect = higher value. luminescence at 10 µM. 1,900 compounds, 0.8% hits. AID 646, 2007; in the data active means luminescence above about 3900
Isoprot counter: isoproterenol response counter-screen activity for D1 modulators; 2,200 compounds, 63% hits; AID 647; luminescence at 10 µM; shares compounds with D1 allo mod; HEK293 D1 CRE-luciferase, isoproterenol EC30 counter-screen; stronger effect = higher value;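 active means luminescence in either replicate above plate mean of wells with a partly effective reference agonist dose plus 3 SD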;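 further: isoproterenol raises cAMP through native beta-adrenoceptor Gs so signal bypasses D1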
Numbers stand for hits; n = inactive; x = no result shown.

SMILES	S1P1 ag pot	M1 ag	TNAP act mid DEA	D1 allo mod	M1 antag	S1P3 agonist	D1 mod confirm	D1 no dopamine	Isoprot counter
Cn1c(N2CCN(C(=O)NCc3ccccc3)CC2)nc2ccccc21	n	n	n	n	n	n	x	x	x
COC(=O)C1=C(C)Nc2ccc(C)cc2S1	n	n	n	8.7	n	n	11576	n	3380
CCc1c(C)sc(NC(=O)c2cc(-c3cc(OC)ccc3OC)on2)c1C#N	n	n	n	n	n	n	x	x	x
CC(C)C(=O)Nc1cccc(C(=O)Nc2nccs2)c1	n	n	n	n	n	n	x	x	x
COc1cccc(N2CCN(C3CC(=O)N(c4cccc(Cl)c4)C3=O)CC2)c1 (stereo not given)	n	n	n	x	n	n	x	x	x
N#Cc1c2c(nc(N)c1-c1ccccc1)CCCCC2	x	n	n	4.52	n	x	7208	n	n
CCc1ccc(C2C3=C(CC(C)(C)CC3=O)Nc3c2c(=O)[nH]c2nc(C)nn32)cc1 (stereo not given)	n	n	n	n	n	n	x	x	x
COC(=O)CN(c1ccccn1)S(=O)(=O)c1ccccc1	n	n	n	5.2	n	n	n	n	n
COc1ccc(-c2nnc(SCC(=O)c3[nH]c(C)c(C(C)=O)c3C)o2)cc1	n	n	n	n	n	n	x	x	x
COc1ccc(-c2nnc(-c3ccc(Br)o3)o2)cc1OC	n	n	n	4.8	n	n	8496	n	n
CCOc1ccc2nc(N3CCCC(C(=O)N4CCN(CC)CC4)C3)sc2c1 (stereo not given)	n	n	n	n	n	n	x	x	x
COc1ccc(-c2c(C)n([O-])c3c([n+]2=O)CCC3)cc1OC	n	n	n	2.3	n	n	n	n	n
COC(=O)C(C)Sc1nc2c(c(=O)[nH]c(=O)n2C)n1CCC(C)C (stereo not given)	n	n	x	9.94	n	n	21460	n	5984
Cc1cc(NC(=O)CN2C(=O)C3CC=CCC3C2=O)no1 (stereo not given)	n	n	x	n	n	n	x	x	x
CCOC(=O)N1CCC(NC(=O)c2cccc3c2C(=O)N(Cc2cccnc2)C3)CC1	n	n	n	3.72	n	n	8400	n	n
COC(=O)c1ccc(CSc2nc3c(cnn3-c3ccccc3)c(=O)[nH]2)o1	n	n	x	6.5	n	n	12392	n	4400
CCOC(=O)c1sc(N)c(C#N)c1CSc1nnc(C2CCCCC2)n1N	n	n	n	x	n	n	x	x	x
c1ccc2c(c1)oc1c(N3CCOCC3)ncnc12	n	n	n	n	n	n	x	x	x
CCOC(=O)CSc1nc2sc(C)c(C)c2c(=O)[nH]1	x	n	n	x	n	n	x	x	x
COCCSc1nc2c(c(=O)[nH]c(=O)n2C)n1CCC(C)C	n	n	n	11	n	n	21024	n	5440
CSc1nc(N2CCOCC2)c2c3c(sc2n1)CCCC3	n	n	n	11	n	n	11612	n	4140
Nc1cccc(-n2nncc2-c2ccccc2)c1	n	n	n	n	n	n	x	x	x
Cc1cc(-c2ccccc2)c(C#N)c(SCC(N)=O)n1	n	n	n	5	n	n	8124	n	n
COc1ccc(-c2nc(CSCC(=O)N3CCN(c4cccc(C)c4)C(C)C3)c(C)o2)cc1OC (stereo not given)	n	n	n	12	n	n	12288	x	3596
CCOC(=O)N1CCC(NC(=O)CCc2c(C)nc3nc(C)nn3c2C)CC1	n	n	n	x	n	n	x	x	x
SMILES	S1P1 ag pot	M1 ag	TNAP act mid DEA	D1 allo mod	M1 antag	S1P3 agonist	D1 mod confirm	D1 no dopamine	Isoprot counter
Cc1ccc(-c2nn(C)c(=O)c3ccccc23)cc1S(=O)(=O)NCCN1CCOCC1	n	n	n	n	n	n	x	x	x
COc1ccc(OC)c(NC(=O)CN2C(=O)C3(OCCCO3)c3ccccc32)c1	n	n	n	n	n	n	x	x	x
Cc1noc(C)c1CSc1nnc2scc(-c3ccccc3)n12	n	n	n	11	n	n	13660	n	4560
Cc1c(NC(=O)c2nn(C)c(=O)c3ccccc23)c(=O)n(-c2ccccc2)n1C	n	n	n	n	n	n	x	x	x
COc1ccc(-c2nc(CS(=O)CC(=O)NC3CCCc4ccccc43)c(C)o2)cc1OC (stereo not given)	n	n	n	4.4	n	n	9276	x	3192
CCCCn1nc(NC(=O)c2cccs2)c2cc3ccccc3nc21	x	n	n	x	n	x	x	x	x
O=C(CSc1nnc(C2COc3ccccc3O2)o1)N1CCOCC1 (stereo not given)	n	x	n	n	x	n	x	x	x
CC(=O)NCCn1c(SCc2ccccc2F)nc2ccccc2c1=O	n	n	n	9.1	n	n	8204	n	3388
Cc1ccc(C(=O)N2CCCC(c3nc4c(nnn4Cc4ccccc4)c(=O)[nH]3)C2)cc1 (stereo not given)	n	n	n	3.4	n	n	9432	x	2664
Cc1cc(C)cc(N2C(=O)C3C4C=CC(C4)C3C2=O)c1 (stereo not given)	n	n	n	x	n	n	x	x	x
COc1ccc2c(C)c(C(=O)NCC(C)O)oc2c1OC (stereo not given)	x	n	n	7.5	n	x	11688	n	3188
Cc1ccc(-c2nnc3n2N=C(c2ccccc2)CS3)cc1	n	n	n	8.3	n	n	21908	n	5776
Cc1ccc2[nH]c(=O)c(CN(Cc3cccnc3)C(=O)c3ccncc3)cc2c1	n	n	n	n	n	n	x	x	x
CC1(C)NC(=O)N(CCCSc2ccc(Cl)cc2)C1=O	x	n	n	n	n	n	x	x	x
COc1ccc(S(=O)(=O)N2CCC(C(=O)N3CCCCC3)CC2)cc1OC	n	n	n	7.6	n	n	12168	n	3204
CC1(C)Cc2c(C#N)c(N)n(-c3ccccc3)c(=O)c2CO1	n	n	n	n	n	n	x	x	x
COc1ccc(-c2csc(NC(C)=O)n2)cc1OC	x	n	n	6.1	n	n	10116	n	3716
Cc1nc(CC(=O)N2CCN(c3cccc(C)c3C)CC2)cs1	n	n	n	n	n	n	x	x	x
N#Cc1cc2c(nc1SCc1cccnc1)CCCC2	n	n	n	9.6	n	n	12820	n	3440
COc1ccccc1-c1nnc2n1N=C(C(C)(C)C)CS2	n	n	n	4	n	n	10640	n	n
